{"source": "paper PMC3313004", "about": "(Molecular Microbiology, 2012)", "key": {"TcdBHV [1]": {"system": "TcdBHV", "test": "In vitro TcdB autoprocessing assay", "type": "biochemical, Clostridium difficile BI17"}, "TcdBHIST [2]": {"target": "T1, TcdBHIST (Clostridioides difficile, UniProt P18177)", "T1 sequence (P18177 whole entry)": "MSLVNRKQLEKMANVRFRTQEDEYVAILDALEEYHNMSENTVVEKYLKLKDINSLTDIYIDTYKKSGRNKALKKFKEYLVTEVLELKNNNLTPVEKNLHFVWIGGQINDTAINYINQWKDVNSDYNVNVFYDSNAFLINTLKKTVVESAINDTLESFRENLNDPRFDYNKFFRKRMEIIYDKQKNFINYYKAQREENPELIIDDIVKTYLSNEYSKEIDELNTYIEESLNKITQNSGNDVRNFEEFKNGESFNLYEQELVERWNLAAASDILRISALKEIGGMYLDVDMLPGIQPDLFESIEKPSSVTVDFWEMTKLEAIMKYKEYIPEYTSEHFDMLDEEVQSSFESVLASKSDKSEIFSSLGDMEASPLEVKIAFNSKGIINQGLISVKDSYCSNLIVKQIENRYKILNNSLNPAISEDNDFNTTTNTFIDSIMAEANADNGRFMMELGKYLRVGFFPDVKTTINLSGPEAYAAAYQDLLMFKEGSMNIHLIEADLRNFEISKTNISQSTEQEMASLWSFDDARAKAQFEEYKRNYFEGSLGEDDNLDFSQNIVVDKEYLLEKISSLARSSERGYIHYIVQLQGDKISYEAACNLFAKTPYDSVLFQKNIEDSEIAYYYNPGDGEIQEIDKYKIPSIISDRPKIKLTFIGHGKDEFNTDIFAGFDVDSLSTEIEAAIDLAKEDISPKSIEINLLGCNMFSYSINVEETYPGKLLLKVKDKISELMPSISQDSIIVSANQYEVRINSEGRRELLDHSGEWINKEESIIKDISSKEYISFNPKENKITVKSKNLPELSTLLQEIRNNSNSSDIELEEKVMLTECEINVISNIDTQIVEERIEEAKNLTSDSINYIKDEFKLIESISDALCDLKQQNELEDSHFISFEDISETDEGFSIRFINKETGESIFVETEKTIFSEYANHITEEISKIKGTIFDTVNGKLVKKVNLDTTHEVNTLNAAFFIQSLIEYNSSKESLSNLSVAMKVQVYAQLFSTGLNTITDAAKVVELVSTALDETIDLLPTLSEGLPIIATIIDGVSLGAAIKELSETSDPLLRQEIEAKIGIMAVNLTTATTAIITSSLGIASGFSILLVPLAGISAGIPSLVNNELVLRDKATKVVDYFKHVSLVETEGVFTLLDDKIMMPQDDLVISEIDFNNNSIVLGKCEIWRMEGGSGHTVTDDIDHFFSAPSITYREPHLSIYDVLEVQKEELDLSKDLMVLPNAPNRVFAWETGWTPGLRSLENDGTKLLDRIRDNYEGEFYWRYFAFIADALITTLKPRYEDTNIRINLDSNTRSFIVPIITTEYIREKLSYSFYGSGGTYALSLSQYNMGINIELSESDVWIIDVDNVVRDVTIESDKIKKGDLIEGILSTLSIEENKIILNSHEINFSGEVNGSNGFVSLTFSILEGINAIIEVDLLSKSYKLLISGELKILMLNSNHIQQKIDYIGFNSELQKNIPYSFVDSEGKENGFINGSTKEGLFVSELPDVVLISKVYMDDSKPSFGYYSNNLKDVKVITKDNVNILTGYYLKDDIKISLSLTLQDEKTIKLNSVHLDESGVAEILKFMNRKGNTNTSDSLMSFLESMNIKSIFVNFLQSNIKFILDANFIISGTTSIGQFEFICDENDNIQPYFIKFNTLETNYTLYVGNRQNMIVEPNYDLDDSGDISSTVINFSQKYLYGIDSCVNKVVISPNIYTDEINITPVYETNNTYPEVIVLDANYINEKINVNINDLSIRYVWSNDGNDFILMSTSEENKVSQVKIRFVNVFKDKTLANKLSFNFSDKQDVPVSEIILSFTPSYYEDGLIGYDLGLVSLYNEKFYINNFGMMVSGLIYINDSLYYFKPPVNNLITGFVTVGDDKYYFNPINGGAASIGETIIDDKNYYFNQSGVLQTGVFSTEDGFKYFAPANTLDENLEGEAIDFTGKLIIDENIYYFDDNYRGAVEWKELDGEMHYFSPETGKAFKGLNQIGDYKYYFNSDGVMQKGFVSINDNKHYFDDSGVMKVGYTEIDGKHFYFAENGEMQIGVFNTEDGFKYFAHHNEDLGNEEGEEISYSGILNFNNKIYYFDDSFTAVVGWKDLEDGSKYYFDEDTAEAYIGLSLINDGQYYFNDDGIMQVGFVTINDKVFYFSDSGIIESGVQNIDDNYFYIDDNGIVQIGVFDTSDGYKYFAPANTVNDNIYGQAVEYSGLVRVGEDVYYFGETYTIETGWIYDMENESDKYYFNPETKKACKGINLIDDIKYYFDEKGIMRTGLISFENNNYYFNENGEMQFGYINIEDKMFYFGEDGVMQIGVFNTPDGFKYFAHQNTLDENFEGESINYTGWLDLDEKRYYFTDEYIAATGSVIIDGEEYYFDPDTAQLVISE", "test": "In vitro TcdB autoprocessing assay", "type": "biochemical, Clostridium difficile 10463"}, "TcdBHV [3]": {"system": "TcdBHV", "test": "AWP19 probe labeling of TcdB", "type": "biochemical, Clostridium difficile BI17", "conditions": "1 h IP6, then AWP19 in 10-fold molar excess"}, "TcdBHIST [4]": {"target": "T1, TcdBHIST", "test": "AWP19 probe labeling of TcdB", "type": "biochemical, Clostridium difficile 10463", "conditions": "1 h IP6, then AWP19 in 10-fold molar excess"}, "TcdBHV [5]": {"system": "TcdBHV", "test": "In vitro inhibition of IP6-induced processing with Ac-GSL-AOMK", "type": "biochemical, Clostridium difficile BI17"}, "[6]": {"system": "TcdBHV treated CHO-K1 cells", "test": "Inactivation of TcdB in cell culture", "type": "cell-based", "conditions": "TcdBHV pre-incubated with 100 µM inhibitor; 24 hrs", "summary_of_the_method": "(§1)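 CHO-K1 cells were seeded at 1–2 × 10^4 cells/well in F12-K medium with 10% FBS. Toxin at 0.037, 0.37 or 3.7 pM was preincubated for 30 min in F12-K medium with 100 µM of the CPD inhibitor Ac-GSL-AOMK, then added to wells in triplicate. Cells were kept 24 h at 37°C, 6% CO₂, and viability was read by CCK-8.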"}, "[7]": {"system": "TcdBHIST treated CHO-K1 cells", "test": "Inactivation of TcdB in cell culture", "type": "cell-based", "conditions": "TcdBHIST pre-incubated with 100 µM inhibitor; 24 hrs", "summary_of_the_method": "as §1"}, "TcdBHIST [8]": {"target": "T1, TcdBHIST"}, "[9]": {"conditions": "up to 100 µM inhibitor, 25 µM IP6, 3 independent experiments"}}, "data": [{"molecule": "O[C@@H](CS)[C@@H](O)CS", "note": "(racemic) [DTT, Dithiothreitol]", "values": [{"measurement": "time to maximum activation", "setting": "TcdBHV [1]; 5 mM DTT in place of IP6", "value": "approximately 1 h"}, {"measurement": "time to activation of processing", "setting": "TcdBHV [1]; 5 mM DTT in place of IP6, 90 min time-course", "value": "≤ 15", "unit": "min"}, {"measurement": "activation of processing", "setting": "TcdBHIST [2]; 5 mM DTT, 90 min time-course", "value": "just slightly above the level of detection"}]}, {"molecule": "O=P(O)(O)OC1C(OP(=O)(O)O)C(OP(=O)(O)O)C(OP(=O)(O)O)C(OP(=O)(O)O)C1OP(=O)(O)O", "note": "(centres unmarked) [IP6, inositol hexakisphosphate]", "values": [{"measurement": "time to half-maximal level of proteolysis", "setting": "TcdBHV [1]; 100 µM IP6", "value": "≤ 2", "unit": "min"}, {"measurement": "percent cleavage (autoprocessing)", "setting": "TcdBHV [1]; 100 µM IP6, within the first hour", "value": "~80", "unit": "%"}, {"measurement": "time to half-maximal level of proteolysis", "setting": "TcdBHIST [2]; 100 µM IP6", "value": "≤ 2", "unit": "min"}, {"measurement": "maximal processing", "setting": "TcdBHIST [2]; 100 µM IP6, up to 60 min", "value": "under 60%"}, {"measurement": "IP6 concentration at which AWP19-labeled toxin could be detected", "setting": "TcdBHV [3]", "value": 5, "unit": "µM"}, {"measurement": "IP6 concentration at which AWP19-labeled toxin could be detected", "setting": "TcdBHIST [4]", "value": 5, "unit": "µM"}]}, {"molecule": "Ac-GSL-AOMK", "values": [{"measurement": "concentration at which inhibition of IP6-induced processing was detectable", "setting": "TcdBHV [5]; 25 µM IP6", "value": "around 12.5 µM"}, {"measurement": "effect of inhibitor without IP6", "setting": "TcdBHV [5]; no IP6 (data not shown)", "value": "no effect"}, {"measurement": "maximum percent inhibition of processing", "setting": "TcdBHV [5]; [9]", "value": "around 60%"}, {"measurement": "protection of CHO cells from toxin", "setting": "[6]", "value": "not as functional"}, {"measurement": "protection of CHO cells from toxin", "setting": "[7]", "value": "provided protection"}, {"measurement": "concentration at which inhibition of IP6-induced processing was detectable", "setting": "TcdBHIST [8]; 25 µM IP6", "value": "around 12.5 µM"}, {"measurement": "effect of inhibitor without IP6", "setting": "TcdBHIST [8]; no IP6 (data not shown)", "value": "no effect"}, {"measurement": "percent of proteolysis blocked", "setting": "TcdBHIST [8]; [9]", "value": "~100", "unit": "%"}]}]}
